# Experimental data taken from ChEMBL document CHEMBL4715736, “Identification of anticancer agents based on the thieno[2,3-b]pyridine and 1H-pyrazole molecular scaffolds” (2016).
# Tests used:
# Format in all cases: functional
# SNB-75 = experiment: Growth inhibition of human SNB-75 cells assessed as cell growth at 10 uM incubated for 48 hrs by sulforhodamine B assay relative to control; conditions: read-out: Activity
# Method in brief: (§1)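 Run by the NCI Developmental Therapeutics Program as part of its 60-line human tumour panel. Each compound tested at a single 10 µM dose. Growth expressed as % relative to untreated control cells (100%).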
# SW-620 = experiment: Growth inhibition of human SW-620 cells incubated for 48 hrs by sulforhodamine B assay
# Method in brief: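 NCI DTP 60-line human tumour panel. Dose-response curves were run only for ligands active in the initial 10 µM screen. GI50 (concentration giving 50% of maximal inhibition of proliferation) and TGI (concentration giving total growth inhibition) were derived from these curves.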
# SK-MEL-2 [1] = experiment: Growth inhibition of human SK-MEL-2 cells assessed as cell growth at 10 uM incubated for 48 hrs by sulforhodamine B assay relative to control; conditions: read-out: Activity; method in brief: as §1
# UACC-257 = experiment: Growth inhibition of human UACC-257 cells assessed as cell growth at 10 uM incubated for 48 hrs by sulforhodamine B assay relative to control; conditions: read-out: Activity; method in brief: as §1
# SK-MEL-2 [2] = experiment: Growth inhibition of human SK-MEL-2 cells assessed as cell growth at 1 uM incubated for 48 hrs by sulforhodamine B assay relative to control; conditions: read-out: Activity
# NCI/ADR-RES = experiment: Growth inhibition of human NCI/ADR-RES cells assessed as cell growth at 10 uM incubated for 48 hrs by sulforhodamine B assay relative to control; conditions: read-out: Activity
# Method in brief: (§2)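 Submitted to the NCI Developmental Therapeutics Program for the NCI60 human tumour cell line panel. First screen at a single 10 µM concentration. Read-out is growth relative to untreated control cells set at 100%.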
# HT-29 = experiment: Growth inhibition of human HT-29 cells assessed as cell growth at 10 uM incubated for 48 hrs by sulforhodamine B assay relative to control; conditions: read-out: Activity; method in brief: as §2
# TK-10 [3] = experiment: Growth inhibition of human TK-10 cells assessed as cell growth at 1 uM incubated for 48 hrs by sulforhodamine B assay relative to control; conditions: read-out: Activity
# MOLT-4 = experiment: Growth inhibition of human MOLT-4 cells assessed as cell growth at 10 uM incubated for 48 hrs by sulforhodamine B assay relative to control; conditions: read-out: Activity; method in brief: as §2
# NCI-H522 = experiment: Growth inhibition of human NCI-H522 cells assessed as cell growth at 10 uM incubated for 48 hrs by sulforhodamine B assay relative to control; conditions: read-out: Activity; method in brief: as §2
# BT-549 = experiment: Growth inhibition of human BT-549 cells assessed as cell growth at 10 uM incubated for 48 hrs by sulforhodamine B assay relative to control; conditions: read-out: Activity
# Method in brief: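 NCI Developmental Therapeutics Program NCI60 human tumour cell line panel, one-dose primary screen with every compound at 10 µM. Growth is expressed as % of untreated control cells (100%).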
# Hs-578T = experiment: Growth inhibition of human Hs-578T cells assessed as cell growth at 10 uM incubated for 48 hrs by sulforhodamine B assay relative to control; conditions: read-out: Activity; method in brief: as §2
# SK-MEL-2 [4] = experiment: Growth inhibition of human SK-MEL-2 cells assessed as cell growth at 0.01 uM incubated for 48 hrs by sulforhodamine B assay relative to control; conditions: read-out: Activity
# MDA-MB-468 = experiment: Growth inhibition of human MDA-MB-468 cells incubated for 48 hrs by sulforhodamine B assay; conditions: for CC50: read-out: LC50 (the source's name)
# Method in brief: (§3)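 NCI60 panel at the NCI Developmental Therapeutics Program. Only compounds active in the 10 µM screen went to dose-response testing. GI50, the concentration giving 50% of maximal inhibition of proliferation, and TGI, the concentration giving total growth inhibition, were derived from the dose-response curves.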
# TK-10 [5] = experiment: Growth inhibition of human TK-10 cells assessed as cell growth at 10 uM incubated for 48 hrs by sulforhodamine B assay relative to control; conditions: read-out: Activity; method in brief: as §1
# 786-0 = experiment: Growth inhibition of human 786-0 cells assessed as cell growth at 10 uM incubated for 48 hrs by sulforhodamine B assay relative to control; conditions: read-out: Activity
# Method in brief: (§4)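 NCI Developmental Therapeutics Program NCI60 panel. Compounds that were active in the 10 µM one-dose screen went on to dose–response testing. Growth at each concentration is expressed relative to untreated control (100%). GI50 (concentration giving 50% of maximal inhibition of proliferation) and TGI (concentration giving total growth inhibition) were derived from the curves.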
# NCI-H460 = experiment: Growth inhibition of human NCI-H460 cells assessed as cell growth at 10 uM incubated for 48 hrs by sulforhodamine B assay relative to control; conditions: read-out: Activity; method in brief: as §2
# MCF7 = experiment: Growth inhibition of human MCF7 cells assessed as cell growth at 10 uM incubated for 48 hrs by sulforhodamine B assay relative to control; conditions: read-out: Activity; method in brief: as §2
# HOP-92 = experiment: Growth inhibition of human HOP-92 cells assessed as cell growth at 10 uM incubated for 48 hrs by sulforhodamine B assay relative to control; conditions: read-out: Activity; method in brief: as §2
# SK-OV-3 = experiment: Growth inhibition of human SK-OV-3 cells assessed as cell growth at 10 uM incubated for 48 hrs by sulforhodamine B assay relative to control; conditions: read-out: Activity; method in brief: as §1
# DU-145 = experiment: Growth inhibition of human DU-145 cells assessed as cell growth at 10 uM incubated for 48 hrs by sulforhodamine B assay relative to control; conditions: read-out: Activity; method in brief: as §4
# SF-539 = experiment: Growth inhibition of human SF-539 cells assessed as cell growth at 10 uM incubated for 48 hrs by sulforhodamine B assay relative to control; conditions: read-out: Activity; method in brief: as §1
# HOP-62 = experiment: Growth inhibition of human HOP-62 cells assessed as cell growth at 10 uM incubated for 48 hrs by sulforhodamine B assay relative to control; conditions: read-out: Activity; method in brief: as §2
# CAKI-1 = experiment: Growth inhibition of human CAKI-1 cells assessed as cell growth at 10 uM incubated for 48 hrs by sulforhodamine B assay relative to control; conditions: read-out: Activity; method in brief: as §4
# T47D = experiment: Growth inhibition of human T47D cells assessed as cell growth at 10 uM incubated for 48 hrs by sulforhodamine B assay relative to control; conditions: read-out: Activity; method in brief: as §1
# IGROV-1 = experiment: Growth inhibition of human IGROV-1 cells incubated for 48 hrs by sulforhodamine B assay; method in brief: as §3
# MDA-MB-231 = experiment: Growth inhibition of human MDA-MB-231 cells assessed as cell growth at 10 uM incubated for 48 hrs by sulforhodamine B assay relative to control; conditions: read-out: Activity; method in brief: as §2
# CCRF-CEM = experiment: Growth inhibition of human CCRF-CEM cells assessed as cell growth at 10 uM incubated for 48 hrs by sulforhodamine B assay relative to control; conditions: read-out: Activity; method in brief: as §4
# HCT-15 = experiment: Growth inhibition of human HCT-15 cells assessed as cell growth at 10 uM incubated for 48 hrs by sulforhodamine B assay relative to control; conditions: read-out: Activity; method in brief: as §2
SMILES,growth at 10 µM (SNB-75) [%],GI50 (SW-620) [µM],LC50 (concentration killing 50% of cells) (SW-620) [µM],TGI (SW-620) [µM],growth at 10 µM (SK-MEL-2 [1]) [%],growth at 10 µM (UACC-257) [%],growth at 1 µM (SK-MEL-2 [2]) [%],growth at 10 µM (NCI/ADR-RES) [%],growth at 10 µM (HT-29) [%],growth at 1 µM (TK-10 [3]) [%],growth at 10 µM (MOLT-4) [%],growth at 10 µM (NCI-H522) [%],growth at 10 µM (BT-549) [%],growth at 10 µM (Hs-578T) [%],growth at 0.01 µM (SK-MEL-2 [4]) [%],GI50 (MDA-MB-468) [µM],CC50 (MDA-MB-468) [µM],growth at 10 µM (TK-10 [5]) [%],growth at 10 µM (786-0) [%],growth at 10 µM (NCI-H460) [%],further results
Nc1c(C(=O)Nc2ccccc2)sc2nc3c(cc12)CN(Cc1ccccc1)CC3,-54,20.8,> 100,> 100,70,67,101,56,77,100,81,70,65,-11,96,17,> 100,19,54,44,TGI (MDA-MB-468): > 100 µM; growth at 10 µM (MCF7): 53%; growth at 10 µM (HOP-92): 13%; growth at 10 µM (SK-OV-3): 12%; growth at 10 µM (DU-145): 57%; growth at 10 µM (SF-539): 9%; growth at 10 µM (HOP-62): 26%; growth at 10 µM (CAKI-1): 56%; growth at 10 µM (T47D): 58%; GI50 (IGROV-1): 37.8 µM; LC50 (IGROV-1): > 100 µM; TGI (IGROV-1): > 100 µM; growth at 10 µM (MDA-MB-231): 37%; growth at 10 µM (CCRF-CEM): 84%; growth at 10 µM (HCT-15): 66%
Cc1cccc(NC(=O)c2sc3nc4c(cc3c2N)C(=O)CCC4)c1,4.87,0.193,> 100,≥ 100,13,37,17,5,-1,45,42,-22,32,-7,101,0.143,> 100,57,15,5,growth at 10 µM (MCF7): 16%; growth at 10 µM (HOP-92): 35%; growth at 10 µM (SK-OV-3): 3%; growth at 10 µM (DU-145): 6%; growth at 10 µM (SF-539): -61%; growth at 10 µM (HOP-62): 8%; growth at 10 µM (CAKI-1): 26%; growth at 10 µM (T47D): 29%; GI50 (IGROV-1): 0.662 µM; LC50 (IGROV-1): > 100 µM; TGI (IGROV-1): ≥ 100 µM; growth at 10 µM (MDA-MB-231): 20%; growth at 10 µM (CCRF-CEM): 24%; growth at 10 µM (HCT-15): 18%
COc1cccc(NC(=O)c2sc3nc4c(cc3c2N)CN(Cc2ccccc2)CC4)c1,-38,1.85,> 100,72.2,51,44,77,28,16,98,69,61,23,5,106,2.6,> 100,28,22,24,TGI (MDA-MB-468): 61.4 µM; growth at 10 µM (MCF7): 21%; growth at 10 µM (HOP-92): 23%; growth at 10 µM (SK-OV-3): 11%; growth at 10 µM (DU-145): 32%; growth at 10 µM (SF-539): -18%; growth at 10 µM (HOP-62): -17%; growth at 10 µM (CAKI-1): 53%; growth at 10 µM (T47D): 39%; GI50 (IGROV-1): 18.5 µM; LC50 (IGROV-1): > 100 µM; TGI (IGROV-1): > 100 µM; growth at 10 µM (MDA-MB-231): 54%; growth at 10 µM (CCRF-CEM): 76%; growth at 10 µM (HCT-15): 30%
